The EternaBench riboswitch data

Tested on: MS2 coat protein
Assay: apparent Kd, MS2 coat protein; higher = weaker binding; RNA-MaP array; FMN 200 µM where present
Summary of the method: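 The titrant was SNAP-549-labelled MS2 coat protein, run from 0.7 or 1.5 nM in doubling steps to 3 µM. It was applied to designs transcribed by stalled E. coli RNA polymerase on Illumina sequencing-chip clusters, without ligand first and then with constant ligand, in 100 mM Tris-HCl pH 7.5, 80 mM KCl, 4 mM MgCl2, BSA, DTT, yeast tRNA and Tween-20. The apparent Kd is the median of filtered per-cluster binding-curve fits, with green signal normalised to red-channel RNA signal and control-cluster median Fmax.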

[1] = designed as: OFF switch for flavin mononucleotide, no ligand
[2] = ligand present: flavin mononucleotide, designed as: OFF switch for flavin mononucleotide
[3] = designed as: ON switch for flavin mononucleotide, no ligand
[4] = ligand present: flavin mononucleotide, designed as: ON switch for flavin mononucleotide

| Sequence | apparent Kd [1] [nM] | apparent Kd [2] [nM] | apparent Kd [3] [nM] | apparent Kd [4] [nM] |
| --- | --- | --- | --- | --- |
| CCAUGAACAGGAUAUCUUCCUCCGAACAUGAGGAUCACCCAUGUAACUGUGUAGCAUGACAGAGAAGGGUUUAUGG | 99.5 | 56.7 | – | – |
| UUACUUGUGCAGAAGGGCAUUGAAUUAGGUUUUUAGGUUGAUCAGAAAUGCAGGAUAUGUUAAACAUGAGGAUCACCCAUGUAC | – | – | 66.9 | 13.9 |
| UCACGGUAUGUAGGAUAUGCAUAGCAUUGCUAUGCAGAAGGACAUGAGGAUCACCCAUGUAUGUAUUCCAUACUAAUCCCGUGA | 5.65 | 5.56 | – | – |
| AUAUUUAUUUAGAAGGACAUGAGGAUCACCCAUGUCGCUGGGCGCGGGAAACCGUGCCCGGCCAUGUAGGAUAUAGAUAGAUAU | 8.78 | 9.88 | – | – |
| CAGCCCUGAGGAUAUCCCUACUUGUACAUGAGGAUCACCCAUGUCCUCCUCCGGGCUUCGGGAGAAGGCAGGUCUC | 15.8 | – | – | – |
| AAUAUGAGCUGGUAUAUAAACCUCACAUGAGGAUCACCCAUGUAGGAUAUCAGCACGAUAAGUGCUGAGAAGGACAUCCAGCUC | 15.4 | 17.8 | – | – |
| AAAACACAUGAGGAUCACCCAUGUGAGGAUAUGUUCAUUGUGAGCAAACUUAUGAUGAACAGAAGGCACAUAAA | 45.5 | 50.7 | – | – |
| CAGUGCAAUGUAGGAUAUGCUCAGGAAUACUGAGCAGAAGGACAUGAGGAUCACCCAUGUAAAAUGAAAGAUAAUAAAGCACUG | 16.1 | 51 | – | – |
| AGCUAGUCAGGAUAUACGAACACGUCAAAAGACUUGAAGGGACAUGAGGAUCACCCAUGUAGAAGGGACUAGCA | 35.1 | 123 | – | – |
| CGCUGUCACGCAGGAUAUGCAUUGGAUUACAAUGCAGAAGGGCGAUUACAUGAGGAUCACCCAUGUGUCGACAGUGAAGAAGAG | – | – | – | 43 |
| GAGCGAAAGCUCAAUGUCGAUAGCAGAAGGAUAUGAAAACAUGAAAUAACAUGAGGAUCACCCAUGUAGGAUAUGCUAUCGACU | 7.41 | 14 | – | – |
| GCGCUUAUACAGAAGGCCAGAGACAUGAGGAUCACCCAUGUUAGAUUGUGGAGGAUAUGUGUUUUAUUACAGAUAGUUGAGCGC | – | – | 20.5 | 6.53 |
| GCCAUCGCAUGAGGAUAUGCUCCGGUUUCCGGAGCAGAAGGCAUGUCGUAAGACAUGAGGAUCACCCAUGUAGUCAAGAUGGCA | – | – | 912 | 41.5 |
| AAUAAACUCACAGGAUAUAGCAUAGGUCGCGUGAACUUACAGGCGACUAUGCUAGAAGGGUGACCACAUGAGGAUCACCCAUGU | – | – | 734 | 145 |
| CAGGUAGCUACAGGAUAUACACAGCUCAGUAAACUGAGCAAAAGAACUACAUGAGGAUCACCCAUGUAGAAGGGUAGCUGCCUG | 16.8 | 18.8 | – | – |
| AAACAUGUCCGAGGAUAUCUGGAAACAUUUUCAAGAGAAGGCGGACAUGAGGAUCACCCAUGUCUCUCCUCAUCAAAUCCAAGC | 8.2 | 44.9 | – | – |
| GUUUCACAUGAGGAUCACCCAUGUGAGGAUAUCGAUUUGUUAACCGUAGUUAAUAGAUCGAGAAGGCGCGUGAU | 70.6 | 68.8 | – | – |
| AUUGCCUUUGUCAGGAUAUCUGAGGUCGAAAGUGAAGAGAAGGGACAUGAGGAUCACCCAUGUAGUGGUACGCA | 144 | 431 | – | – |
| GACUAGUAAGGAUAUCAAGUUCUCCACAUGAGGAUCACCCAUGUCGAUAACCUCUGACAAUGAGAAGGUGCUGACU | 35.1 | 31.9 | – | – |

| Sequence | apparent Kd [1] [nM] | apparent Kd [2] [nM] | apparent Kd [3] [nM] | apparent Kd [4] [nM] |
| --- | --- | --- | --- | --- |
| AAUACAAAUAGUCAGGAUAUCAAAAAUAAGACAUGAGGAUCACCCAUGUAAUAAGUAAAAGUAAAUGAGAAGGGACAGGGUGAAA | – | – | 168 | 266 |
| UGAAUAAUGUUAGGAUAUACAUGAGGAAUCCUCGUAGAAGGAACAUGACAUGAGGAUCACCCAUGUAGCGCUCAGAAGAGCGCA | – | – | 140 | 135 |
| GGACAUCCCACAGGAUAUGCUGGACUUUGUCCAGCAGAAGGGUGAAAACAUGAGGAUCACCCAUGUAGGAUGUCCAUAUUUAAU | – | – | 112 | 643 |
| CCUAUACAUGAGGAUCACCCAUGUCAGGAUAUAGAAAGCCGCGGAAUAGGACACGGCACUAGAAGGGACUGGCU | 29.7 | 36.1 | – | – |
| AUAGCAACAUGAGGAUCACCCAUGUAGGAUAUCGCUAUUGUAAUCAUGAAACAUGAUUACAAUAGCGAGAAGGACAUAUGCUAG | 11.5 | 12.2 | – | – |
| GUAGCAUGCCAAGGAUAUUCAUAUAAUAAGUAAACAUGAGGAUCACCCAUGUAGUGAGAGCCUUGGGAGAAGGUGGGAUGCUAC | – | – | 26.7 | 41.9 |
| UCUAUCAGAGGAUAUACAUGAGGAUCACCCAUGUCAGUCGAACGGGAUGGAAGGUUAGGUAGAAGGUUGUAGAU | 39.8 | 41.2 | – | – |
| UUGGACGUCGUAGGAUAUGUAGGAUAUUCCUACAUGAGGAUCACCCAUGUUGACAUGGAAGAAGGACUGAAGGACGAUGUCCAU | – | – | 763 | 22.9 |
| GGGUACAUCGGAGGAUAUCAUGUAGAUACAUGAGGAUCACCCAUGUCGUACGAGAGUACGGAGAUUGAGAAGGCCGAUGUACCG | – | – | 31 | 14.7 |
| GAGUUUACGUUUGUCACUUAGCGAGAGGAUAUGGAAAACAAGACAUGAGGAUCACCCAUGUACUAUCAGAAGGCUCGAGUACGA | – | – | 7.26 | 5.59 |
| GGUUGUAAUGUCAGCGAGUGUUAGAGAAGGUACAUGAGGAUCACCCAUGUACGUGAUCUUGCGAGUAAGGAUAUCUGUUAUUCA | 5.2 | 5.5 | – | – |
| UAUAUAUAGUAAGGAUAUGUAAUUAUUCUAUAAACAGAAGGUACUGACAUGAGGAUCACCCAUGUUUUAGUGUGGGCAUGUAGA | 43.4 | 46 | – | – |
| AAUCCACAUGAGGAUCACCCAUGUCAGGAAAUGACAGGAUAUAGCGAAAAAAAAAAAAAGCUAGAAGGGUCUAAUU | – | – | 175 | 67.5 |
| UCAUACAUUCGAGGAUAUCGGUGAUAACUCUAACGAGAAGGCGAUUUAAAACAUAAUGCUGUAGACAUGAGGAUCACCCAUGUA | – | – | 416 | 146 |
| AGUGUUGGAGGAUAUACAUGAGGAUCACCCAUGUACAUCACACAGUAUAUGAAACCAUGUAGAAGGCCAAUACA | 55.8 | 73.8 | – | – |
| GUAGAGUCAGGAUAUACGAGAUCGAAAGAUCGGCGGUCUGUACAUGAGGAUCACCCAUGUAGAAGGGACUCUAC | 16.4 | 94.4 | – | – |
| CUAAUGUAGACAGGAUAUCCUGGACAUGAGGAUCACCCAUGUGCAUAAAAUGGAGAAGGGUCACGGAGGCCCUGUGGGCAGGGU | – | – | 46.3 | 9.9 |
| UCACGGGACUGAGGAUAUACAUUUAUUAUUUUUGUAGAAGGCAGAAUGUUAGUUUUUUCACUAUACAUGAGGAUCACCCAUGUU | 27.1 | 19.9 | – | – |
| GGAUCGUAUGUCAGGAUAUACCACUGGAUACAGUGGUAGAAGGGACAUGAGGAUCACCCAUGUUCUAUCGAUCC | 15.9 | 20.4 | – | – |

| Sequence | apparent Kd [1] [nM] | apparent Kd [2] [nM] | apparent Kd [3] [nM] | apparent Kd [4] [nM] |
| --- | --- | --- | --- | --- |
| GACGGUGAUGUAGGAUAUACGCUGGAAUACAGCGUAGAAGGACAUGAGGAUCACCCAUGUAAAGUGUCUCUAAAUAACACCGUC | 21.5 | 47.2 | – | – |
| AAAAAACAUGAGGAUCACCCAUGUAAAAAAAAUAGAGGAUAUGGGUGAUCCAAAAAAAAACCAGAAGGCUAAAAAA | – | – | 18.2 | 16.6 |
| CUUUCGUUAGCAGGAUAUGGACAGGCCUGUCCGUCUUGAGUCAGUAACAUGAGGAUCACCCAUGUCCAGAAGGGCUCGAAGGGA | 17.7 | 32.4 | – | – |
| GUAUUUAGAUAAGGAUAUAAGUCUAGGACAUGAGGAUCACCCAUGUGUGUCUUAGAAGGUAUUUGGGUAAUAUUGUUACAGUAA | – | – | 160 | 114 |
| ACACAUGUCCGAGGAUAUCUGAGAUCAUUUUCAAGAGAAGGCGGACAUGAGGAUCACCCAUGUCUCUCCUCAUCAACUCCAAAU | 8.06 | 49.2 | – | – |
| CGCUCACAUGAGGAUCACCCAUGUCCUAGGAGGUCAGGAUAUAGCCCGCAUCCGCUGCGGCUAGAAGGGACAGCUG | – | – | 203 | 68.6 |
| CCCGGGUUAGGAUAUUUGGGCCCGGGCGAACGCCCGGGCCCGGAGAAGGGACAUGAGGAUCACCCAUGUCCGGG | 21.2 | 19.2 | – | – |
| UGACUGAUAUAGAAGGGUAUGUGGGAAUUACAUGAGGAUCACCCAUGUUUUAUAGGAUAUGUAUAUAGAAUUUAAUCAAGUUUA | 40.5 | 37.1 | – | – |
| CGCUAGGAUGGGUCUAAUGGACCUCAGGAUAUGCUUGUACAUGAGGAUCACCCAUGUAACAUUGUGCAGAAGGGAGGAUCCACG | – | – | 8.82 | 4.57 |
| CGGUAACAUGAGGAUCACCCAUGUGAGGAUAUCGUACGUUCGUCGAAAGACGAUCGUACGAGAAGGCAUGACCG | 47.5 | 22.2 | – | – |
| GUAGAGGAUUGAGGAUAUGCAGAGAGAUCAUGCGCGUCGCGCACAUGAGGAUCACCCAUGUAAGAGCAGAAGGUAACUAUGAAC | 66.8 | 43.4 | – | – |
| CCCAUGUUAGGAUAUCGGCUCCGCCGUUCCACAUGGCGCUCCGAGAAGGAACAUGAGGAUCACCCAUGUAAAGA | 39.1 | 140 | – | – |
| AGAGAGUGACAGAAGGGCAAGCUCGAAAGCGGAGAACGCGAACGAGCUUGCAGGAUAUGUUGAACAUGAGGAUCACCCAUGUCA | – | – | 7.79 | 6.41 |
| UCGACCGGAGGAUAUCACGUAAAGUACAUGAGGAUCACCCAUGUGUGAUGACUCGAGUCGUGAGAAGGCCGAUAUG | 76.4 | 172 | – | – |
| UUUGGGUCAGGAUAUUGUUAGUUUAGUUGUUUGUAUUAGUUCGAGAAGGGACAUGAGGAUCACCCAUGUGGUUA | 70.5 | 77.5 | – | – |
| GGGCUGUCAGGAUAUUUUGGGCCCGGGUAAACCCGGGCCCGGGAGAAGGGACAUGAGGAUCACCCAUGUGGCCC | 34.7 | 37.3 | – | – |
| GCCAUCUCAUGAGGAUAUGCUCCCGUUUCGGGAGCAGAAGGCAUGUCAUAAGACAUGAGGAUCACCCAUGUAGUUAAGAUGGCA | – | – | 286 | 11.8 |
| UUCAUGUGAGGAUAUGCGGCAUCAGGUGGGCCUGUCGCUGAGCAGAAGGCACAUGAGGAUCACCCAUGUGCUCC | 16.4 | 41.6 | – | – |
